From ChEMBL document CHEMBL1914430, “Synthesis of some new 1,3,5-trisubstituted pyrazolines bearing benzene sulfonamide as anticancer and anti-inflammatory agents” (Bioorg Med Chem Lett, 2011)

Key:
Type in all cases: functional
KM12 = experiment: Anticancer activity against human KM12 cells after 48 hrs; conditions: KM12, 48 h
Procedure, shortened: (§1)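 NCI Drug Evaluation Branch 60-cell-line screen across leukemia, melanoma, lung, colon, CNS, ovarian, renal, prostate and breast panels. The incubation period is 48 h. Parameters are derived from dose–response data: GI50 is the concentration giving 50% decrease in net growth, TGI is total growth inhibition, and LC50 is net 50% loss of initial cells. Values beyond the tested range are reported as greater or less than the maximum or minimum concentration.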

SNB-75 = experiment: Anticancer activity against human SNB75 cells after 48 hrs; conditions: SNB-75, 48 h
Procedure, shortened: (§2)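 NCI 60-line panel protocol with a 48 h incubation. Per line: GI50 = concentration giving 50% decrease in net cell growth; TGI = total growth inhibition; LC50 = net 50% loss of initial cells. When the level was not reached or was exceeded, the value is given as greater or less than the highest or lowest concentration tested.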

HOP-92 = experiment: Anticancer activity against human HOP92 cells after 48 hrs; conditions: HOP-92, 48 h; procedure, shortened: as §1
HOP-62 = experiment: Anticancer activity against human HOP62 cells after 48 hrs; conditions: HOP-62, 48 h; procedure, shortened: as §1
MDA-MB-468 = experiment: Anticancer activity against human MDA-MB-468 cells after 48 hrs; conditions: MDA-MB-468, 48 h; procedure, shortened: as §1
HT-29 = experiment: Anticancer activity against human HT-29 cells after 48 hrs; conditions: HT-29, 48 h; procedure, shortened: as §1
SW-620 = experiment: Anticancer activity against human SW620 cells after 48 hrs; conditions: SW-620, 48 h; procedure, shortened: as §2
EKVX = experiment: Anticancer activity against human EKVX cells after 48 hrs; procedure, shortened: as §1
MDA-MB-435 = experiment: Anticancer activity against human MDA-MB-435 cells after 48 hrs; conditions: MDA-MB-435, 48 h; procedure, shortened: as §1
[1] = Anticancer activity against human Hs 578T cells after 48 hrs; procedure, shortened: as §1
SF-268 = experiment: Anticancer activity against human SF268 cells after 48 hrs; conditions: SF-268, 48 h; procedure, shortened: as §2
NCI-H460 = experiment: Anticancer activity against human NCI-H460 cells after 48 hrs; conditions: NCI-H460, 48 h; procedure, shortened: as §2
HCC 2998 = experiment: Anticancer activity against human HCC2998 cells after 48 hrs; conditions: HCC 2998, 48 h; procedure, shortened: as §1
SK-MEL-2 = experiment: Anticancer activity against human SK-MEL-2 cells after 48 hrs; conditions: SK-MEL-2, 48 h; procedure, shortened: as §2
ACHN = experiment: Anticancer activity against human ACHN cells after 48 hrs; procedure, shortened: as §1
OVCAR-3 = experiment: Anticancer activity against human OVCAR3 cells after 48 hrs; conditions: OVCAR-3, 48 h; procedure, shortened: as §2
SNB-19 = experiment: Anticancer activity against human SNB19 cells after 48 hrs; conditions: SNB-19, 48 h; procedure, shortened: as §2
SN12C = experiment: Anticancer activity against human SN12C cells after 48 hrs; procedure, shortened: as §2
DU-145 = experiment: Anticancer activity against human DU145 cells after 48 hrs; conditions: DU-145, 48 h; procedure, shortened: as §1
MCF7 = experiment: Anticancer activity against human MCF7 cells after 48 hrs; conditions: MCF7, 48 h; procedure, shortened: as §1
IGROV-1 = experiment: Anticancer activity against human IGROV1 cells after 48 hrs; conditions: IGROV-1, 48 h; procedure, shortened: as §1
BT-549 = experiment: Anticancer activity against human BT549 cells after 48 hrs; conditions: BT-549, 48 h; procedure, shortened: as §1
SF-539 = experiment: Anticancer activity against human SF539 cells after 48 hrs; conditions: SF-539, 48 h; procedure, shortened: as §2
SK-MEL-5 = experiment: Anticancer activity against human SK-MEL-5 cells after 48 hrs; conditions: SK-MEL-5, 48 h; procedure, shortened: as §2
UACC-62 = experiment: Anticancer activity against human UACC62 cells after 48 hrs; conditions: UACC-62, 48 h
Procedure, shortened: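 NCI ~60 human tumour cell line panel with a 48 h incubation. GI50 is the concentration giving a 50% fall in net growth, TGI gives total growth inhibition, and LC50 gives a net 50% loss of initial cells. An effect not reached or exceeded is reported as greater or less than the highest or lowest concentration tested.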

RPMI-8226 = experiment: Anticancer activity against human RPMI8226 cells after 48 hrs; conditions: RPMI-8226, 48 h; procedure, shortened: as §2
Malme-3M = experiment: Anticancer activity against human MALME-3M cells after 48 hrs; procedure, shortened: as §1
OVCAR-4 = experiment: Anticancer activity against human OVCAR4 cells after 48 hrs; conditions: OVCAR-4, 48 h; procedure, shortened: as §2
HCT-15 = experiment: Anticancer activity against human HCT15 cells after 48 hrs; conditions: HCT-15, 48 h; procedure, shortened: as §1
CCRF-CEM = experiment: Anticancer activity against human CCRF-CEM cells after 48 hrs; procedure, shortened: as §1
NCI-H23 = experiment: Anticancer activity against human NCI-H23 cells after 48 hrs; conditions: NCI-H23, 48 h; procedure, shortened: as §2
RXF 393 = experiment: Anticancer activity against human RXF393 cells after 48 hrs; conditions: RXF 393, 48 h; procedure, shortened: as §2
[2] = read-out: LC50 (the source's name)

Compound: COc1ccc(C2CC(c3cc(Cl)c(C)cc3O)=NN2c2ccc(S(N)(=O)=O)cc2)cc1OC (centres undefined)
- GI50 (KM12): 3.07 µM
- LC50 (concentration causing net 50% loss of initial cells) (KM12): 49.2 µM
- TGI (KM12): 8.77 µM
- GI50 (SNB-75): 2.7 µM
- TGI (SNB-75): 97.2 µM
- CC50 (SNB-75; [2]): > 100 µM
- GI50 (HOP-92): 1.81 µM
- TGI (HOP-92): 7.42 µM
- CC50 (HOP-92; [2]): > 100 µM
- GI50 (HOP-62): 3.92 µM
- LC50 (concentration for 50% net loss of initial cells) (HOP-62): 52.4 µM
- TGI (HOP-62): 14.1 µM
- GI50 (MDA-MB-468): 2.58 µM
- TGI (MDA-MB-468): 9.51 µM
- CC50 (MDA-MB-468; [2]): > 100 µM
- GI50 (HT-29): 2.24 µM
- TGI (HT-29): 6.48 µM
- CC50 (HT-29; [2]): 36.9 µM
- GI50 (SW-620): 4.08 µM
- TGI (SW-620): 26.6 µM
- CC50 (SW-620; [2]): > 100 µM
- GI50 (EKVX): 4.15 µM
- TGI (EKVX): 100 µM
- CC50 (EKVX; [2]): > 100 µM
- GI50 (MDA-MB-435): 3.97 µM
- TGI (MDA-MB-435): 24 µM
- CC50 (MDA-MB-435; [2]): > 100 µM
- GI50 [1]: 3.29 µM
- TGI [1]: 34.3 µM
- CC50 [1, 2]: > 100 µM
- GI50 (SF-268): 4.74 µM
- LC50 (concentration killing 50% of initial cells) (SF-268): > 100 µM
- GI50 (NCI-H460): 2.5 µM
- LC50 (50% lethal concentration) (NCI-H460): 22 µM
- TGI (NCI-H460): 5.85 µM
- GI50 (HCC 2998): 2.72 µM
- LC50 (net 50% loss of initial cells) (HCC 2998): 27.4 µM
- TGI (HCC 2998): 7.25 µM
- GI50 (SK-MEL-2): 5.87 µM
- LC50 (SK-MEL-2): > 100 µM
- TGI (SK-MEL-2): 32.7 µM
- GI50 (ACHN): 3.15 µM
- TGI (ACHN): 12.2 µM
- CC50 (ACHN; [2]): > 100 µM
- GI50 (OVCAR-3): 3.37 µM
- LC50 (concentration giving 50% net loss of initial cells) (OVCAR-3): 77.5 µM
- TGI (OVCAR-3): 9.8 µM
- GI50 (SNB-19): 5.53 µM
- TGI (SNB-19): 89.3 µM
- CC50 (SNB-19; [2]): > 100 µM
- GI50 (SN12C): 3.7 µM
- LC50 (SN12C): > 100 µM
- TGI (SN12C): 30 µM
- GI50 (DU-145): 4.49 µM
- LC50 (concentration causing net 50% loss of initial cells) (DU-145): > 100 µM
- TGI (DU-145): 21.7 µM
- GI50 (MCF7): 3.07 µM
- LC50 (MCF7): > 100 µM
- TGI (MCF7): 13.6 µM
- GI50 (IGROV-1): 2.34 µM
- LC50 (net 50% loss of initial cells) (IGROV-1): 28.8 µM
- TGI (IGROV-1): 5.46 µM
- GI50 (BT-549): 3.03 µM
- TGI (BT-549): 13.4 µM
- CC50 (BT-549; [2]): 95.6 µM
- GI50 (SF-539): 2.1 µM
- LC50 (concentration causing net 50% loss of initial cells) (SF-539): 12 µM
- TGI (SF-539): 4.75 µM
- GI50 (SK-MEL-5): 4.28 µM
- LC50 (SK-MEL-5): 39.7 µM
- TGI (SK-MEL-5): 15.2 µM
- GI50 (UACC-62): 3.13 µM
- LC50 (UACC-62): 43.3 µM
- TGI (UACC-62): 12.9 µM
- GI50 (RPMI-8226): 4.1 µM
- LC50 (concentration for net 50% loss of initial cells) (RPMI-8226): > 100 µM
- TGI (RPMI-8226): 100 µM
- GI50 (Malme-3M): 3.65 µM
- TGI (Malme-3M): 24.6 µM
- CC50 (Malme-3M; [2]): > 100 µM
- GI50 (OVCAR-4): 4.18 µM
- LC50 (OVCAR-4): > 100 µM
- GI50 (HCT-15): 3.32 µM
- TGI (HCT-15): 20.2 µM
- CC50 (HCT-15; [2]): > 100 µM
- GI50 (CCRF-CEM): 5.35 µM
- LC50 (concentration causing net 50% loss of initial cells) (CCRF-CEM): > 100 µM
- TGI (CCRF-CEM): > 100 µM
- GI50 (NCI-H23): 3.11 µM
- LC50 (concentration killing 50% of initial cells) (NCI-H23): > 100 µM
- TGI (NCI-H23): 13.6 µM
- GI50 (RXF 393): 2.88 µM
- LC50 (RXF 393): 31.4 µM
- TGI (RXF 393): 7.52 µM
